This is an account of results in ChEMBL document CHEMBL4680175, “Sulfonamide-based ring-fused analogues for CAN508 as novel carbonic anhydrase inhibitors endowed with antitumor activity: Design, synthesis, and in vitro biological evaluation” (Eur J Med Chem, 2020).

One assay deals with Carbonic anhydrase 12 (Homo sapiens, UniProt O43570). Put plainly: Inhibition of recombinant human carbonic anhydrase 12 preincubated with enzyme for 15 mins by phenol red dye based stopped flow CO2 hydrase assay.
In the next assay the target is CDK9/cyclin T1 (Homo sapiens, UniProt P50750). In words: Inhibition of human full-length N-terminal GST/His6-tagged CDK9 (1 to 372 residues)/His6-tagged Cyclin-T1 (1 to 726 residues) expressed in sf9 cells using (YSPTSPS)2KK peptide as substrate in presence of [gamma33P]ATP.
Another assay concerns the target Carbonic anhydrase 2 (Homo sapiens, UniProt P00918). In words: Inhibition of recombinant human carbonic anhydrase 2 preincubated with enzyme for 15 mins by phenol red dye based stopped flow CO2 hydrase assay.
Another assay addresses Carbonic anhydrase 1 (Homo sapiens, UniProt P00915). In words: Inhibition of recombinant human carbonic anhydrase 1 preincubated with enzyme for 15 mins by phenol red dye based stopped flow CO2 hydrase assay.
Another assay addresses Carbonic anhydrase 9 (Homo sapiens, UniProt Q16790). Put plainly: Inhibition of recombinant human carbonic anhydrase 9 preincubated with enzyme for 15 mins by phenol red dye based stopped flow CO2 hydrase assay.
For assay [1], the target named is Cyclin-dependent kinase 2/cyclin E1 (Homo sapiens, UniProt P24941). Put plainly: Inhibition of CDK2/cyclin E (unknown origin) expressed in baculovirus infected Sf21 insect cells using histone H1 as substrate in presence of [gamma33P]ATP.
The next assay has as its system NCI/ADR-RES. In words: Antitumor activity against human NCI/ADR-RES cells assessed as cell growth inhibition at 10 uM incubated for 48 hrs by sulforhodamine B assay. The assay is classed as functional, cell-based. In short, it runs like this:
(§1)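 NCI Drug Evaluation Branch protocol: primary single-dose screen at 10 μM across a 57-line human cancer panel. Drug exposure is 48 h. Cell growth and viability are read by sulforhodamine B assay. Data are given as a mean graph of percent growth of treated cells and reported as percentage growth inhibition (GI%).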
(Sulforhodamine B stains cellular protein and so reports cell mass.)

For another assay, the system named is Hs-578T. Put plainly: Antitumor activity against human HS 578T cells assessed as cell growth inhibition at 10 uM incubated for 48 hrs by sulforhodamine B assay. The format is functional. Particulars: read-out: GI. The essentials: as §1
A further assay relates to ACHN. Put plainly: Antitumor activity against human ACHN cells assessed as cell growth inhibition at 10 uM incubated for 48 hrs by sulforhodamine B assay. The format is functional. Particulars: read-out: GI. In short, it runs like this: as §1
Another assay has as its system RXF 393. In words: Antitumor activity against human RXF 393 cells assessed as cell growth inhibition at 10 uM incubated for 48 hrs by sulforhodamine B assay. Particulars: read-out: GI. The format is functional. In short, it runs like this:
as §1

The next assay concerns NCI-H460. Put plainly: Antitumor activity against human NCI-H460 cells assessed as cell growth inhibition at 10 uM incubated for 48 hrs by sulforhodamine B assay. The assay is classed as functional. The following applies: read-out: GI. The essentials:
as §1

The subject of another assay is M14. In words: Antitumor activity against human M14 cells assessed as cell growth inhibition at 10 uM incubated for 48 hrs by sulforhodamine B assay. The following applies: read-out: GI. The assay is classed as functional. In short, it runs like this: as §1
The next assay concerns SR. In words: Antitumor activity against human SR cells assessed as cell growth inhibition at 10 uM incubated for 48 hrs by sulforhodamine B assay. The assay is classed as functional. The following applies: read-out: GI. The essentials: (§2)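 NCI one-dose screen: 57-cell-line panel exposed at 10 μM for 48 h, Drug Evaluation Branch protocol. Growth and viability read by sulforhodamine B; data given as percent growth inhibition from the mean-graph of percent growth of treated cells.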

For the next assay, the system named is LOX IMVI. Put plainly: Antitumor activity against human LOX IMVI cells assessed as cell growth inhibition at 10 uM incubated for 48 hrs by sulforhodamine B assay. The assay is classed as functional. The following applies: read-out: GI. The essentials:
as §1

For the next assay, the system named is A498. In words: Antitumor activity against human A498 cells assessed as cell growth inhibition at 10 uM incubated for 48 hrs by sulforhodamine B assay. The assay is classed as functional. The following applies: read-out: GI. The essentials:
as §1

A further assay deals with SNB-75. In words: Antitumor activity against human SNB-75 cells assessed as cell growth inhibition at 10 uM incubated for 48 hrs by sulforhodamine B assay. The assay is classed as functional. Particulars: read-out: GI. In short, it runs like this: as §2
For a further assay, the system named is NCI-H522. In words: Antitumor activity against human NCI-H522 cells assessed as cell growth inhibition at 10 uM incubated for 48 hrs by sulforhodamine B assay. The format is functional. Particulars: read-out: GI. In short, it runs like this:
as §1

The next assay relates to IGROV-1. Put plainly: Antitumor activity against human IGROV1 cells assessed as cell growth inhibition at 10 uM incubated for 48 hrs by sulforhodamine B assay. The format is functional. The following applies: read-out: GI. In short, it runs like this:
as §1

Another assay concerns SK-OV-3. Put plainly: Antitumor activity against human SK-OV-3 cells assessed as cell growth inhibition at 10 uM incubated for 48 hrs by sulforhodamine B assay. The format is functional. Particulars: read-out: GI. In short, it runs like this:
as §1

In the next assay the test system is 786-0. In words: Antitumor activity against human 786-0 cells assessed as cell growth inhibition at 10 uM incubated for 48 hrs by sulforhodamine B assay. The assay is classed as functional. Particulars: read-out: GI. The essentials: as §1
A further assay relates to CAKI-1. In words: Antitumor activity against human CAKI-1 cells assessed as cell growth inhibition at 10 uM incubated for 48 hrs by sulforhodamine B assay. The format is functional. Particulars: read-out: GI. The essentials:
as §1

The subject of the next assay is BT-549. In words: Antitumor activity against human BT-549 cells assessed as cell growth inhibition at 10 uM incubated for 48 hrs by sulforhodamine B assay. The assay is classed as functional. Particulars: read-out: GI. In short, it runs like this: as §1
In another assay the test system is TK-10. Put plainly: Antitumor activity against human TK-10 cells assessed as cell growth inhibition at 10 uM incubated for 48 hrs by sulforhodamine B assay. Particulars: read-out: GI. The assay is classed as functional. In short, it runs like this: as §2
The next assay deals with UO-31. Put plainly: Antitumor activity against human UO-31 cells assessed as cell growth inhibition at 10 uM incubated for 48 hrs by sulforhodamine B assay. The assay is classed as functional. The following applies: read-out: GI. In short, it runs like this:
as §2

Another assay concerns NCI-H322M. In words: Antitumor activity against human NCI-H322M cells assessed as cell growth inhibition at 10 uM incubated for 48 hrs by sulforhodamine B assay. The assay is classed as functional. Particulars: read-out: GI. In short, it runs like this:
as §1

The source made the active and inactive calls. The rule behind the calls is not given here.

Carbonic anhydrase 1, sequence (P00915 whole entry): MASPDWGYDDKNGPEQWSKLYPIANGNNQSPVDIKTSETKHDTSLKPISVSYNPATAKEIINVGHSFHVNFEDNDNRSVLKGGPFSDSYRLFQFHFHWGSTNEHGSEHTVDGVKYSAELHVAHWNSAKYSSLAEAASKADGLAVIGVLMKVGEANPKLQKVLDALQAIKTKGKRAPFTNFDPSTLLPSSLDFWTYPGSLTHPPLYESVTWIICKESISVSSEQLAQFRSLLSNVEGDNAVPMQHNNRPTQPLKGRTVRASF
CDK9/cyclin T1, sequence (O60563 whole entry, the tested form may be a part): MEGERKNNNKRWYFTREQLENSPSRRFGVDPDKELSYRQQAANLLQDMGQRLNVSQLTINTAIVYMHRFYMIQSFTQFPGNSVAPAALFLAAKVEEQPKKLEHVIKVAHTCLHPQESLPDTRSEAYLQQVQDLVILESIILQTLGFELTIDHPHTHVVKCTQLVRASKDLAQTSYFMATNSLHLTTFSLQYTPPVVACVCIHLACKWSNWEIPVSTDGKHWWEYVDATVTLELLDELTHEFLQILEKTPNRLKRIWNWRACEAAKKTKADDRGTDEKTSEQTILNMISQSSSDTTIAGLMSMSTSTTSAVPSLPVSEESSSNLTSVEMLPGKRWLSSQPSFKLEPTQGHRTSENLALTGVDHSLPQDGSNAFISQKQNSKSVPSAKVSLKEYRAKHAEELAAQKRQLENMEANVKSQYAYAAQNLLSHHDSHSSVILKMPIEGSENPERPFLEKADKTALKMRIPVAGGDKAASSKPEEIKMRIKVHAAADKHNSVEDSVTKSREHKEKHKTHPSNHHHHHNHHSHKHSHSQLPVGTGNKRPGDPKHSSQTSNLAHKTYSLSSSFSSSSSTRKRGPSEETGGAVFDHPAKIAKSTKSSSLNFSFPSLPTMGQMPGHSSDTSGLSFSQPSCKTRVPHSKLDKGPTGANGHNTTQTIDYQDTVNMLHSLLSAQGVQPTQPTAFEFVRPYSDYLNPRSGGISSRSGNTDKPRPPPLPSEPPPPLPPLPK
CDK9/cyclin T1, sequence (P50750 whole entry, the tested form may be a part): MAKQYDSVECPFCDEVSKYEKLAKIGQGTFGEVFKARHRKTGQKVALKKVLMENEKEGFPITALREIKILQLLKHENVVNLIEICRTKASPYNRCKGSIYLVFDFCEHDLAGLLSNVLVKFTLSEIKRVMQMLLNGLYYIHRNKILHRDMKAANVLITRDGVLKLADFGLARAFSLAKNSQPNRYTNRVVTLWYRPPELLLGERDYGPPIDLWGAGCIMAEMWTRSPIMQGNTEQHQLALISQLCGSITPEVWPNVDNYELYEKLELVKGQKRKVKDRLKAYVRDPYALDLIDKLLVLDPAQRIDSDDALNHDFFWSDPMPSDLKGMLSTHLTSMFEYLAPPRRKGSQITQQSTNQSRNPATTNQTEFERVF
Carbonic anhydrase 12, sequence (O43570 whole entry, the tested form may be a part): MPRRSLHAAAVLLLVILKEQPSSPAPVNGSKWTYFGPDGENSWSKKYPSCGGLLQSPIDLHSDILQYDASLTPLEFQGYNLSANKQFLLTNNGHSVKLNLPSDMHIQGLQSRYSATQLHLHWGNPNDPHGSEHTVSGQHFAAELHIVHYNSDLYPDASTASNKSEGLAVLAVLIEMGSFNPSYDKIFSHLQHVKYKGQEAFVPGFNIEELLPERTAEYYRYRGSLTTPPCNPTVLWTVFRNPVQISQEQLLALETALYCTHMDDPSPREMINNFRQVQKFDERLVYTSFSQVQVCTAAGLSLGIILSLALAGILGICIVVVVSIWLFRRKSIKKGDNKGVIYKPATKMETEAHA

By Ki is commonly meant the dissociation constant of the complex between target and ligand, obtained from inhibition or displacement. For orientation: IC50 means the concentration at which inhibition is half-maximal. `Nc1nn2c(-c3ccc([N+](=O)[O-])cc3)ccnc2c1/N=N/c1ccc(S(N)(=O)=O)cc1`: the Ki came out at 14.4 nM on Carbonic anhydrase 12, 35.6 nM at Carbonic anhydrase 2, 2120 nM at Carbonic anhydrase 1 and 67.6 nM at Carbonic anhydrase 9. Moreover, the IC50 (at CDK9/cyclin T1; in assay [1]) was more than 12500 nM each time.
Consider `Nc1nn2cc(-c3ccc(Cl)cc3)[nH]c2c1/N=N/c1ccc(S(N)(=O)=O)cc1`, for which the outcome in the assay with NCI/ADR-RES was inactive. The Ki came to 36.5 nM at Carbonic anhydrase 12, 22.1 nM at Carbonic anhydrase 2, 651 nM at Carbonic anhydrase 1 and 16.6 nM at Carbonic anhydrase 9. In addition, the inhibition of growth at 10 µM in the assay with Hs-578T was determined as 21%; in the assay on ACHN, 29%; in the assay with RXF 393, 29%; with NCI-H460 it was 25%; in the assay with M14 it was 21%; with SR, 28%. Further, the inhibition of growth at 10 µM in the assay with LOX IMVI came out at 21%; with A498, 65%; in the assay on SNB-75, 23%; with NCI-H522, 30%; in the assay on IGROV-1 it was 21%; in the assay with SK-OV-3, 21%. In addition, the inhibition of growth at 10 µM with 786-0 came out at 28%; with CAKI-1 it was 35%; in the assay on BT-549 it was 34%; in the assay on TK-10, 27%; in the assay with UO-31, 22%; in the assay on NCI-H322M, 25%. The IC50 (at CDK9/cyclin T1; in assay [1]) was more than 12500 nM throughout.
In the case of `Nc1nn2c(-c3ccc(Cl)cc3)ccnc2c1/N=N/c1ccc(S(N)(=O)=O)cc1`, the Ki on Carbonic anhydrase 12 was found to be 44.3 nM; on Carbonic anhydrase 2 it was 23.4 nM; at Carbonic anhydrase 1, 544 nM; on Carbonic anhydrase 9 it was 56.3 nM. Moreover, the IC50 on CDK9/cyclin T1 was more than 12500 nM; in assay [1] it was 6400 nM.
With `Nc1n[nH]c(N)c1/N=N/c1ccc(S(N)(=O)=O)cc1`, the Ki at Carbonic anhydrase 12 came out at 10.1 nM; on Carbonic anhydrase 2, 38.1 nM; at Carbonic anhydrase 1 it was 271 nM; at Carbonic anhydrase 9, 22 nM. In addition, the values for the IC50 (on CDK9/cyclin T1; in assay [1]) were more than 12500 nM and 41700 nM, respectively.
Turning to `Nc1nn2c(-c3cccs3)ccnc2c1/N=N/c1ccc(S(N)(=O)=O)cc1`, the Ki on Carbonic anhydrase 12 worked out at 59 nM; on Carbonic anhydrase 2 it was 7.1 nM; on Carbonic anhydrase 1, 1150 nM; at Carbonic anhydrase 9, 40.1 nM. The IC50 (on CDK9/cyclin T1; in assay [1]) was more than 12500 nM throughout.
In the case of `Nc1nn2c(-c3ccc(F)cc3)ccnc2c1/N=N/c1ccc(S(N)(=O)=O)cc1`, the Ki at Carbonic anhydrase 12 is 31.4 nM; at Carbonic anhydrase 2 it was 14.5 nM; at Carbonic anhydrase 1, 681 nM; on Carbonic anhydrase 9, 6 nM. Moreover, the IC50 (on CDK9/cyclin T1; in [1]) was more than 12500 nM each time.
With `Nc1nn2c(-c3ccccc3)ccnc2c1/N=N/c1ccc(S(N)(=O)=O)cc1`, the Ki was determined as 25.4 nM on Carbonic anhydrase 12, 27.6 nM on Carbonic anhydrase 2, 458 nM at Carbonic anhydrase 1 and 31.8 nM on Carbonic anhydrase 9. In addition, the IC50 (at CDK9/cyclin T1; in assay [1]) was more than 12500 nM throughout.
In the case of `Cc1ccc(-c2ccnc3c(/N=N/c4ccc(S(N)(=O)=O)cc4)c(N)nn23)cc1`, the Ki on Carbonic anhydrase 12 stood at 60.7 nM; on Carbonic anhydrase 2, 6.2 nM; at Carbonic anhydrase 1, 1330 nM; at Carbonic anhydrase 9 it was 45.7 nM. Moreover, the IC50 (at CDK9/cyclin T1; in assay [1]) was more than 12500 nM each time.
Regarding `Nc1nn2c(-c3ccc(Br)cc3)ccnc2c1/N=N/c1ccc(S(N)(=O)=O)cc1`, the Ki at Carbonic anhydrase 12 turned out to be 54.3 nM; on Carbonic anhydrase 2, 38.7 nM; at Carbonic anhydrase 1 it was 768 nM; on Carbonic anhydrase 9 it was 65 nM. Also, the IC50 is more than 12500 nM on CDK9/cyclin T1 and 8000 nM in assay [1].
Regarding `COc1ccc(-c2ccnc3c(/N=N/c4ccc(S(N)(=O)=O)cc4)c(N)nn23)cc1`, the Ki on Carbonic anhydrase 12 was 88.6 nM; at Carbonic anhydrase 2, 5.5 nM; at Carbonic anhydrase 1 it was 442 nM; at Carbonic anhydrase 9, 29.3 nM. For the same compound, the IC50 (on CDK9/cyclin T1; in assay [1]) was more than 12500 nM in each case.
